Test results as given in ChEMBL document CHEMBL4680061, “Unveiling the active isomer of cycloalanopine, a cyclic opine from Lactobacillus rhamnosus LS8, through synthesis and analog production” (2020).
In brackets after ≈: the same amount, converted by molar mass. Activity calls are given as the source filed them. The calls are words filed in the database; no cut-off is given here.

Tests used:
[1] = test system: Salmonella typhimurium; experiment: Antibacterial activity against Salmonella typhimurium ATCC 13311 assessed as bacterial growth inhibition after overnight incubation by spot-on-lawn assay; format: functional, Salmonella enterica subsp. enterica serovar Typhimurium; conditions: Salmonella enterica
Outline: (§1)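 Overnight cultures were grown in Luria broth at 37 °C and used to seed 5 mL soft agar (0.75%) in the same medium, poured over 1.5% hard agar. Compounds in MQ-H2O or DMSO were two-fold serially diluted from stock, and 10 µL of each was spotted. After drying, plates were incubated overnight at 37 °C. Growth inhibition at each spot was scored, and MIC was taken from triplicates.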

[2] = test system: Pseudomonas aeruginosa; experiment: Antibacterial activity against Pseudomonas aeruginosa ATCC 14207 assessed as bacterial growth inhibition after overnight incubation by spot-on-lawn assay; format: functional; outline: as §1
[3] = test system: Staphylococcus aureus; experiment: Antibacterial activity against Staphylococcus aureus ATCC 25923 assessed as bacterial growth inhibition after overnight incubation by spot-on-lawn assay; format: functional
Outline: (§2)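 Tryptic Soy Broth at 25 °C was used for culture and for the 0.75% soft-agar overlay, which was seeded from overnight cultures and poured onto 1.5% agar. Two-fold dilution series in MQ-H2O or DMSO were spotted (10 µL), dried, and incubated overnight at 25 °C. Growth inhibition at each spot was recorded, and MIC was derived from triplicate assays.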

[4] = test system: Escherichia coli; experiment: Antibacterial activity against Escherichia coli ATCC 25922 assessed as bacterial growth inhibition after overnight incubation by spot-on-lawn assay; format: functional; outline: as §1
[5] = test system: Listeria monocytogenes; experiment: Antibacterial activity against Listeria monocytogenes ATCC 15313 assessed as bacterial growth inhibition after overnight incubation by spot-on-lawn assay; format: functional
Outline: (§3)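 Lawns were prepared in All Purpose Tween medium at 25 °C: overnight cultures went into 5 mL soft agar (0.75%) poured onto 1.5% agar plates. Aqueous or DMSO solutions were two-fold serially diluted, and 10 µL aliquots were spotted and dried. Plates were incubated overnight at 25 °C. Inhibition was read at the spot locations, and MIC was based on triplicates.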

[6] = test system: Acinetobacter baumannii; experiment: Antibacterial activity against Acinetobacter baumannii ATCC 19606 assessed as bacterial growth inhibition after overnight incubation by spot-on-lawn assay; format: functional; conditions: ATCC 19606 = CIP 70.34 = JCM 6841; outline: as §1
[7] = test system: Enterococcus faecalis; experiment: Antibacterial activity against Enterococcus faecalis ATCC 7080 assessed as bacterial growth inhibition after overnight incubation by spot-on-lawn assay; format: functional; outline: as §3
[8] = test system: Enterococcus faecalis; experiment: Antibacterial activity against Enterococcus faecalis ATCC 7080 assessed as bacterial growth inhibition at 250 mg/ml after overnight incubation by spot-on-lawn assay; format: functional, organism-based; outline: as §3
[9] = test system: Staphylococcus aureus; experiment: Antibacterial activity against Staphylococcus aureus ATCC 25923 assessed as bacterial growth inhibition at 250 mg/ml after overnight incubation by spot-on-lawn assay; format: functional, organism-based; outline: as §2
[10] = test system: Pseudomonas aeruginosa; experiment: Antibacterial activity against Pseudomonas aeruginosa ATCC 14207 assessed as bacterial growth inhibition at 250 mg/ml after overnight incubation by spot-on-lawn assay; format: functional, organism-based; outline: as §1
[11] = test system: Listeria monocytogenes; experiment: Antibacterial activity against Listeria monocytogenes ATCC 15313 assessed as bacterial growth inhibition at 250 mg/ml after overnight incubation by spot-on-lawn assay; format: functional, organism-based; outline: as §3
[12] = test system: Salmonella typhimurium; experiment: Antibacterial activity against Salmonella typhimurium ATCC 13311 assessed as bacterial growth inhibition at 250 mg/ml after overnight incubation by spot-on-lawn assay; format: functional, organism-based; conditions: Salmonella enterica subsp. enterica serovar Typhimurium; outline: as §1
[13] = test system: Acinetobacter baumannii; experiment: Antibacterial activity against Acinetobacter baumannii ATCC 19606 assessed as bacterial growth inhibition at 250 mg/ml after overnight incubation by spot-on-lawn assay; format: functional, organism-based; conditions: ATCC 19606 = CIP 70.34 = JCM 6841; outline: as §1
[14] = test system: Escherichia coli; experiment: Antibacterial activity against Escherichia coli ATCC 25922 assessed as bacterial growth inhibition at 250 mg/ml after overnight incubation by spot-on-lawn assay; format: functional, organism-based; outline: as §1

For C[C@@H]1NCC(=O)NNC1=O, the MIC [1] was 19 mg/mL (≈ 133 mM), the MIC [2] was 38 mg/mL (≈ 265 mM) and the MIC [3] was 75 mg/mL (≈ 524 mM). For the same molecule, the MIC [4] was 2.3 mg/mL (≈ 16.1 mM), the MIC [5] was 38 mg/mL (≈ 265 mM) and the MIC [6] was 19 mg/mL (≈ 133 mM).

C[C@H]1N[C@@H](CCCCN)C(=O)NNC1=O was tested, and the MIC [1] was 3.9 mg/mL (≈ 18.2 mM), the MIC [2] was 62 mg/mL (≈ 289 mM) and the MIC [7] was 62 mg/mL (≈ 289 mM). The MIC [3] was 31 mg/mL (≈ 145 mM), the MIC [4] was 0.49 mg/mL (≈ 2.29 mM) and the MIC [5] was 7.8 mg/mL (≈ 36.4 mM). It also gave an MIC [6] of 0.98 mg/mL (≈ 4.57 mM).

C[C@H]1N[C@H](CCCCN)C(=O)NNC1=O gave an MIC [1] of 62 mg/mL (≈ 289 mM), an MIC [7] of 16 mg/mL (≈ 74.7 mM) and an MIC [3] of 62 mg/mL (≈ 289 mM). For the same molecule, the MIC [4] was 31 mg/mL (≈ 145 mM), the MIC [5] was 16 mg/mL (≈ 74.7 mM) and the MIC [6] was 62 mg/mL (≈ 289 mM).

In the case of C[C@@H]1N[C@@H](C)C(=O)NNC1=O, the Activity [8] was “inactive”, the Activity [9] was “inactive” and the Activity [10] was “inactive”. The Activity [11] was “inactive”, the Activity [12] was “inactive” and the Activity [13] was “inactive”. For the same molecule, the Activity [14] was “inactive”.

C[C@H]1N[C@H](C)C(=O)NNC1=O was tested, and the Activity [8] was “inactive”, the Activity [9] was “inactive” and the Activity [10] was “inactive”. The Activity [11] was “inactive”, the Activity [12] was “inactive” and the Activity [13] was “inactive”. The Activity [14] was “inactive”.

Molecule C[C@H]1NCC(=O)NNC1=O has an MIC [1] of 0.98 mg/mL (≈ 6.85 mM), an MIC [2] of 3.9 mg/mL (≈ 27.2 mM) and an MIC [7] of 2 mg/mL (≈ 14 mM). The MIC [3] was 2 mg/mL (≈ 14 mM), the MIC [4] was 0.06 mg/mL (≈ 0.419 mM) and the MIC [5] was 2 mg/mL (≈ 14 mM). The MIC [6] was 0.12 mg/mL (≈ 0.838 mM).

C[C@@H]1N[C@H](C)C(=O)NNC1=O showed an MIC [1] of 26 mg/mL (≈ 165 mM), an MIC [2] of 52 mg/mL (≈ 331 mM) and an MIC [7] of 26 mg/mL (≈ 165 mM). The MIC [3] was 26 mg/mL (≈ 165 mM), the MIC [4] was 3.2 mg/mL (≈ 20.4 mM) and the MIC [5] was 26 mg/mL (≈ 165 mM).
